# The list is not random: actives were taken first. Their share in the collection is about 5.1%.
# STAT3 blocker = reduces IL-6 driven STAT3 reporter signal. U3A cells, IL-6 STAT3-luciferase reporter, luminescence; host cell line lacks STAT1. inhibition, % at 5.5 µM. AID 862. 190,000 tested, 0.89% active;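 active = inhibition above the mean inhibition across all screened compounds plus 3 SD, cut at about 44% in these data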;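 also: 0% = DMSO only wells and 100% = 100 µM nifuroxazide control wells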
# NF-kB neuron act = compounds increasing NF-kB expression in human neuronal cells; 190,000 tested, 1.6% active; fold change at 12.5 µM; NF-kB reporter expression; stronger effect = higher value; in the data active = fold change above about 3.3
# STAT1 activator = increases IFN-gamma driven STAT1 reporter signal; NIH 3T3 STAT1-luciferase reporter, luminescence; 100% = IFN-gamma alone, no compound; activation (% of control), % at 5.5 µM; 200,000 tested, 2.6% active; AID 932;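 active = activation above the screen-wide mean activation plus 3 SD, cut at about 130% in these data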;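 also: raw ratio to IFN-gamma control signal so 100% means no change and 0% no light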
# STAT3 activator = activators of IL-6 induced STAT3 signaling; 190,000 tested, 0.91% active; activation (% of control), % at 5.6 µM; U3A cells, IL-6 STAT3-luciferase reporter, luminescence; 100% = signal with IL-6 EC80 alone;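 active = activation above the screen-wide mean of compound activation plus 3 SD, cut at about 130% in these data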;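 also: 0% = background luminescence of wells with medium and substrate only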
#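 Material: human U3A cells carrying STAT3-luciferase construct. Measured by: reporter luminescence signal. Timing: compound 1 h, then IL-6 6 h at 37 °C.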
# STAT1 inh = reduces IFN-gamma driven STAT1 reporter signal; NIH 3T3 STAT1-luciferase reporter, luminescence; inhibition, % at 5.5 µM; 200,000 tested, 0.35% active;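 active = inhibition above a set limit, the mean inhibition across all tested compounds plus 3 SD, cut at about 34% in these data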;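 also: 0% = IFN-gamma with DMSO and 100% = IFN-gamma with 300 µM nifuroxazide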
# APP 5'UTR act = activates APP 5'UTR luciferase reporter | SH-SY5Y APP 5'UTR luciferase reporter, luminescence; zero percent = DMSO vehicle wells | activation, % at 2 µM | 190,000 tested, 1% active | AID 1276;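 active = activation above a set limit, based on mean plus 3 SD of controls, cut at about 140% in these data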
# The depositor's hits bear a star; nt = no result given.
SMILES,STAT3 blocker,NF-kB neuron act,STAT1 activator,STAT3 activator,STAT1 inh,APP 5'UTR act
COCCNC(=O)NC12CC3(C)CC(C)(CC(C)(C3)C1)C2,-2,1.1,88,106,12,-3
c1ccc(-c2cnc(CSc3nnc4ccccn34)o2)cc1,2,2.5,137*,102,-38,130
Cc1ccc(C2=Nc3ccccc3N=C(C(Cl)Cl)C2)cc1,21,4*,91,84,9,109
O=C(NC(=S)Nc1nc2ccccc2s1)c1cccs1,-66,2.5,133*,151*,-37,145*
O=C(O)c1cccc(NC(=S)N/N=C/c2cccnc2)c1,13,1.4,104,91,-6,33
O=C(COC(=O)Cn1cnc2ccccc2c1=O)Nc1ccccc1Sc1ccc(Cl)cc1,-12,0.98,110,111,-12,0
C/C(=C\C(=O)c1ncc(C(F)(F)F)cc1Cl)N(C)C,9,1.1,94,102,5,-6
CN1c2ccccc2C(C)(C)C12CC(c1cccc(S(=O)(=O)N3CCCC3)c1)=NO2 (configuration not stated),-1,0.96,90,104,11,11
COc1ccccc1CCc1nnc(CCC(=O)N(C)Cc2cccc3cnccc23)o1,-14,2.1,131*,116,-35,38
O=C(Nc1ccc(N2CCCC2)c(Cl)c1)c1cccs1,12,7.4*,142*,94,-45,235*
COC(=O)c1ccc(C(=O)OC)c(NC(=S)N2CCN(c3ccccn3)CC2)c1,10,1.1,95,94,3,17
COc1ccc(C)cc1NC(=O)CNc1ccc(C(C)=O)cc1,10,1.1,100,90,2,2
CC1CCCC(C)N1C(=O)CSc1nc2ccccc2s1 (configuration not stated),-39,1.7,103,133*,-3,5
O=C1/C(=C/c2ccccn2)COc2ccccc21,4,1.3,96,98,3,-5
COc1ccc2nc(SCC(=O)N3CCCCCC3)c(C#N)cc2c1,6,0.65,85,98,16,15
O=C(NCC1CCCO1)c1ccc(CNS(=O)(=O)c2cccc(Cl)c2)cc1 (configuration not stated),8,1.1,101,99,-3,13
Cc1ccc(NC(=S)Nc2ccc3cn[nH]c3c2)c(C)c1,-5,1.1,102,105,-4,34
Cc1ccc(C(=O)Nc2nc(C(C)(C)C)cs2)s1,8,5*,146*,97,-50,106
Cc1cc2n(n1)C(c1ccccc1)CC(c1ccc(Br)cc1)=N2 (configuration not stated),22,1.2,101,84,-1,-2
CC1=Nc2ccccc2N=C(N)C1c1ccccc1 (configuration not stated),-6,1,146*,109,-55,192*
CCc1ccc(-c2ccc(SCc3ccccn3)nn2)cc1,14,2,140*,93,-46,45
O=C(c1ccc(S(=O)(=O)NCC2CCCO2)cc1)N1CCN(c2cccc(Cl)c2)CC1 (configuration not stated),32,1,82,77,17,-4
Clc1ccc(-c2csc(N/N=C\c3cccnc3)n2)cc1,12,1.2,106,90,-6,22
CSc1ccc(/C=N/NC(=O)c2ccccc2Cl)cc1,-12,nt,133*,116,-36,10
Oc1ccc(/C=N/Nc2nccnc2Cl)c(O)c1,10,1.2,94,90,7,nt
SMILES,STAT3 blocker,NF-kB neuron act,STAT1 activator,STAT3 activator,STAT1 inh,APP 5'UTR act
CC1=C/C(=N\NC(=O)c2ccccc2)CC1,-5,1.2,122,102,-25,-8
COc1ccc(OCCSc2nc(-c3ccccc3)cc(=O)[nH]2)cc1,4,1,94,99,4,-2
COc1cc(NC(=O)CSc2nc3ccccc3cc2C)c(C(=O)O)cc1OC,-1,8.7*,99,99,1,5
Cc1cccc(/C=C/c2nc3ccccc3c(=O)n2Cc2ccccc2)c1,8,0.86,99,96,1,-5
O=C(NC1CCCCC1)N1CCc2ccccc21,5,2.4,129*,99,-32,52
O=C(N/N=C/c1ccccc1F)NC1CCCCC1,-1,2.2,130*,104,-34,54
CCOC(=O)c1c(N)sc(C(=O)Nc2ccccc2)c1C,41,7.1*,106,67,-8,222*

# High-throughput results as filed in PubChem.
